Screening results: PubChem, several laboratories
Shown are actives, neighbours in structure and some others; about 6.6% of the full set was active somewhere.
HUVEC prolif 384: inhibitors of human endothelial cell proliferation. HUVEC proliferation, CellTiter-Glo luminescence, 72 h; active compounds read low. viability, % at 10 µM (by protocol). 86,000 tested, 1.1% active. AID 648;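 active means viability at or below 30%; inactive means viability above 30%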
Lung fibro prol: blocks proliferation of human lung fibroblasts; LL 47 human lung fibroblast viability, ATP luminescence; active compounds read low; viability, % at 10 µM; 85,000 tested, 1.1% active;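 active means viability at or below 50% in the single dose screen; inactive means viability above 50%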;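 further: compound exposure lasted 72 h before the ATP readout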
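Signal: luminescent ATP detection, CellTiter-Glo; assay system: LL 47 human lung fibroblasts; input: 1,150 cells/well; incubation: overnight cell rest, 72 h compound treatment at 37 °C; measure: % viability versus median cells-only luminescence; medium: IMEM growth medium with 15% fetal bovine serum; dosing: compound addition at 0.1% DMSO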
H69AR growth 86K: blocks growth of human H69AR lung tumor cells; 85,000 tested, 6% active; H69AR lung tumor viability, ATP luminescence, 72 h; active compounds read low; viability, % at 10 µM;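 active means viability at or below 40%; inactive means viability above 40%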;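 further: multidrug resistant small cell line overexpressing MRP-1 efflux transporter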
Jurkat viability: reduces viability or proliferation of Jurkat cells; Jurkat E6.1 viability, ATP luminescence, 48 h; inhibition, % at 4 µM; 56,000 tested, 1.2% active;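 active means inhibition above the mean inhibition of all tested compounds plus 3 SD, cut at about 28% in these data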
Each line names hits and unclear results; the compound was inactive in the other large screens.

O=C(C1CCCCC1)N(Cc1nc2sc3c(c2c(=O)[nH]1)CCCC3)Cc1cccs1	none
CCOC(=O)C(C(=O)Nc1nccs1)C1CCCCC1 (centres undefined)	none
O=C(CC(SCCO)c1ccc2c(c1)OCO2)c1ccco1 (centres undefined)	H69AR growth 86K 15.5
COc1ccc(OC)c(NC(=O)Nc2cccc3ccccc23)c1	none (no result: Jurkat viability)
O=C(NCC1CCCO1)c1ccc(S(=O)(=O)N2CCC(c3nc4ccc(Cl)cc4[nH]3)CC2)cc1 (centres undefined)	H69AR growth 86K 36 (no result: Jurkat viability)
CC(=O)Nc1ccc(S(=O)(=O)Nc2nc(CN3CCOCC3)nc3sc4c(c23)CCCC4)cc1	none (no result: Jurkat viability)
COc1ccc(Br)cc1CNc1ccc(O)cc1	H69AR growth 86K 36
Cc1cc(CN2C(=O)c3ccccc3C2=O)cc(N2CCOCC2)c1	none
Cc1nn(C)c(C)c1NC(=O)CSc1nc(C2CC2)nc2c1cnn2-c1ccccc1	Lung fibro prol 43 (no result: Jurkat viability)
COCC(C)n1c(SCC(=O)NC(=O)Nc2ccc3c(c2)OCCO3)nc2ccccc2c1=O (centres undefined)	none (no result: HUVEC prolif 384, Lung fibro prol, H69AR growth 86K)
COc1ccc2cc(/C=C/C(=O)c3ccco3)c(Cl)nc2c1	H69AR growth 86K 16 (no result: Jurkat viability)
C[C@H](NS(=O)(=O)c1ccccc1F)C(=O)OCC(=O)N1CCc2ccccc21	none (no result: Jurkat viability)
NC(=O)c1ccccc1NC(=O)NC1CCCCC1	none (no result: Jurkat viability)
Cc1ccc(O)c(NC(=O)CCC2CCCCC2)c1	H69AR growth 86K 27, Jurkat viability 39
Cc1cc(NC(=O)CSc2nc3ccccc3c(=O)n2C2CCCC2)no1	H69AR growth 86K 29, Jurkat viability 71
Cn1cc(C(=O)c2ccc(Cl)cc2Cl)cc1C(=O)N/N=C(\N)COc1ccc(F)cc1	H69AR growth 86K 24.6 (no result: Jurkat viability)
CCOC(=O)C1(Nc2nccs2)Sc2ccccc2NC1=O (centres undefined)	H69AR growth 86K 15.8, Jurkat viability 82.6
N#Cc1cc2sc3nnc(-c4ccncc4)n3c2cc1C#N	Lung fibro prol 45.5, H69AR growth 86K 28.9
N#CC1=C(N)C(C#N)(C#N)C2(CCC3(CC2)OCCO3)C2CC3(CC=C12)OCCO3 (centres undefined)	none
Cc1ccc(Cl)cc1N1CCN(C(=O)C2CCN(c3nnc(-n4cccc4)s3)CC2)CC1	Jurkat viability 40.6
CCN(CC)S(=O)(=O)c1ccc(S(=O)(=O)N(CC(=O)Nc2ccccc2)Cc2ccco2)cc1	none (no result: Jurkat viability)
COC(=O)c1cc(OC)c(OC)cc1NC(=O)c1ccc(OC)c(OC)c1	none (no result: Jurkat viability)
COc1ccc(Cn2nnnc2CN(Cc2cc3cc(C)ccc3[nH]c2=O)C2CCCC2)cc1	none
Oc1ccc(CNc2ccc(F)cc2)c2cccnc12	none
COCCn1c(SCc2ccc(C(=O)OC)o2)nc2cc(Cl)ccc2c1=O	none
CCOC(=O)CSc1nc(N2CCOCC2)c2c(c1C#N)CC(C)(C)N(C)C2	none (no result: Jurkat viability)
COc1ccccc1NC(=O)CCn1c(=O)sc2ccccc21	none (no result: Jurkat viability)
CC(=O)Nc1ccc(S(=O)(=O)N2CCN(c3cc(C)nc4ccccc34)CC2)cc1	none
CCc1ccc(-c2nc(C(N)=O)c3[nH]c(=O)n(-c4ccccc4OC)c3n2)cc1	Lung fibro prol 37.3, H69AR growth 86K 16.4
Cc1ccc(NC(C)c2cc(Cl)ccc2O)cc1 (centres undefined)	none (no result: Jurkat viability)
COc1cccc(N2CCN(C(=O)c3[nH]c(C)c(C(C)=O)c3C)CC2)c1	H69AR growth 86K 21.2, Jurkat viability 90.6
Cc1ccc2[nH]c(=O)c(C3C(C#N)=C(N)Oc4c3ccc3cccnc43)cc2c1 (centres undefined)	HUVEC prolif 384 4.9, H69AR growth 86K 10 (no result: Jurkat viability)
COC(=O)c1ccc(NC(=O)CN(C2CCCCC2)S(C)(=O)=O)cc1	H69AR growth 86K 37.9
COC(=O)/C(=C/Nc1cccc2ccccc12)[N+](=O)[O-]	H69AR growth 86K 27 (no result: Jurkat viability)
CC(=O)C1=C(C)NC(SCC(N)=O)=C(C#N)C1c1cccs1 (centres undefined)	none (no result: Jurkat viability)
CCOC(=O)c1[nH]c(C)c(C(=O)Nc2cc(OC)ccc2OC)c1C	H69AR growth 86K 28, Jurkat viability 80
CCOC(=O)N1CCC(NS(=O)(=O)c2cc3c(cc2Cl)NC(=O)CO3)CC1	H69AR growth 86K 25
CCn1c(SCC(=O)N2CCCc3ccccc32)nnc1-c1c[nH]c2ccccc12	H69AR growth 86K 23.4
C=CCOc1c(Cl)cc(C2NC(=O)NC(C)=C2C(=O)OC)cc1Cl (centres undefined)	H69AR growth 86K 32
